Active and inactive are the calls of the source. The calls are words filed in the database; no cut-off is given here.
Columns and labels:
[1] = target: T1, 3',5'-cyclic-AMP phosphodiesterase 4D (Homo sapiens, UniProt Q08499); experiment: Inhibition of human PDE4D
[2] = target: T1, 3',5'-cyclic-AMP phosphodiesterase 4D; experiment: Inhibition of human PDE4D in U937 cells assessed as cAMP level at 10 uM relative to control; format: cell-based; design: scale not given: the % may be the effect or the level left; details: U-937
Summary of the method: (§1)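 cAMP content of U937 cells was measured after compound exposure and reported as a percentage of the untreated control level. Separately, an EC50 was derived for cAMP accumulation in the same cells.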

Mus musculus [3] = experiment: Inhibition of ovalbumin-induced airway hyperresponsiveness in mouse at 30 mg/kg measured after 48 hrs of ovalbumin challenge; format: functional, organism-based; design: dose 30 mg/kg
Mus musculus [4] = experiment: Inhibition of ovalbumin-induced eosinophil peroxidase activity in mouse bronchoalveolar lavage fluid at 30 mg/kg measured after 62 hrs of ovalbumin challenge relative to control; format: functional; details: Lung
Summary of the method: (§2)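 Mice received an ovalbumin inhalation challenge, with compounds given in 0.5% CMC vehicle. Bronchoalveolar lavage fluid was collected 62 h after OVA inhalation, and eosinophil peroxidase activity was measured as a marker of eosinophil infiltration. Data are mean ± SD, n = 9–10 per group, compared with the vehicle group.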

[5] = target: T1, 3',5'-cyclic-AMP phosphodiesterase 4D; experiment: Inhibition of human PDE4D in U937 cells assessed as cAMP level at 20 uM relative to control; format: cell-based; design: scale not given: the % may be the effect or the level left; details: U-937; summary of the method: as §1
[6] = target: cGMP-specific 3',5'-cyclic phosphodiesterase (Homo sapiens, UniProt O76074); experiment: Inhibition of PDE5
[7] = Inhibition of PDE3
[8] = Inhibition of PDE7
Mus musculus [9] = experiment: Inhibition of ovalbumin-induced airway hyperresponsiveness in mouse at 100 mg/kg measured after 48 hrs of ovalbumin challenge; format: functional, organism-based; design: dose 100 mg/kg
[10] = Inhibition of PDE4
Mus musculus [11] = experiment: Inhibition of ovalbumin-induced eosinophil peroxidase activity in mouse bronchoalveolar lavage fluid at 100 mg/kg measured after 62 hrs of ovalbumin challenge relative to control; format: functional; details: Lung; summary of the method: as §2
[12] = target: T1, 3',5'-cyclic-AMP phosphodiesterase 4D; experiment: Inhibition of human PDE4D in U937 cells assessed as cAMP accumulation; format: cell-based, U-937; summary of the method: as §1

T1 sequence (Q08499 whole entry): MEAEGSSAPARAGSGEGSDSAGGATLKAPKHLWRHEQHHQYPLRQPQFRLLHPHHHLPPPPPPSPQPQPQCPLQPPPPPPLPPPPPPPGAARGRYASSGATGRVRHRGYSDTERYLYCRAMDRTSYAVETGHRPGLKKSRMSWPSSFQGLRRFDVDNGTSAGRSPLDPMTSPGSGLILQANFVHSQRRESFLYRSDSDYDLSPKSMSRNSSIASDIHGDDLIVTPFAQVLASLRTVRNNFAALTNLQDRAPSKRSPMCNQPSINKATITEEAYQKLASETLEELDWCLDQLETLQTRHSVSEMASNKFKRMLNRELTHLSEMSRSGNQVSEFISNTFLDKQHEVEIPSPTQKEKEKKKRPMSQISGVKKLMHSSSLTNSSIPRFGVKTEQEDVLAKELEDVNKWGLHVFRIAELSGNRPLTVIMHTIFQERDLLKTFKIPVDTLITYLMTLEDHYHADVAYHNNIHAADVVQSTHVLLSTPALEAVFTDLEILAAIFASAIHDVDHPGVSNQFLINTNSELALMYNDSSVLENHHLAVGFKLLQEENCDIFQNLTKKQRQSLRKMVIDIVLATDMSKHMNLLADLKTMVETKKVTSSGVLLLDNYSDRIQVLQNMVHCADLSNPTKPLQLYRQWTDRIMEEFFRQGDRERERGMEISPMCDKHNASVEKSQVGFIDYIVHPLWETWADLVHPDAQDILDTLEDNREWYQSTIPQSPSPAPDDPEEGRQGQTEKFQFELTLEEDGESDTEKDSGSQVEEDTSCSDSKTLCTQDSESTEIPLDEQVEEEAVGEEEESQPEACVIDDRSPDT

Structure (SMILES)	IC50 [1] [µM]	further results
FC(F)Oc1ccc(-c2ccnc3cc(-c4cccc(N5CCCCC5)c4)nn23)cc1OCC1CC1	0.1	
COc1ccc(-c2cc3nccc(-c4ccc(OC(F)F)c(OCC5CC5)c4)n3n2)cc1O	0.032	
CC(C)(C)OC(=O)N1CCN(c2cccc(-c3cc4nccc(-c5ccc(OC(F)F)c(OCC6CC6)c5)n4n3)c2)CC1	0.054	
COc1ccc(-c2ccnc3cc(-c4ccccc4)nn23)cc1OC1CCCC1	0.07	
CS(=O)(=O)CNc1cccc(-c2cc3nccc(-c4ccc(OC(F)F)c(OCC5CC5)c4)n3n2)c1	0.032	
O=C(Nc1c(Cl)cncc1Cl)c1ccc(OC(F)F)c(OCC2CC2)c1 [ROFLUMILAST]		inhibition (Mus musculus [3]): Active; inhibition in vivo at 30 mg/kg (Mus musculus [4]): 50%
CCNC(=O)c1cccc(-c2cc3nccc(-c4ccc(OC(F)F)c(OCC5CC5)c4)n3n2)c1	0.028	
FC(F)Oc1ccc(-c2ccnc3cc(-c4cc(Cl)cc(Cl)c4)nn23)cc1OCC1CC1	0.1	
COc1ccc(-c2ccnc3cc(-c4cccc(Cl)c4)nn23)cc1OC1CCCC1	0.02	Activity [5]: 19.7%
COc1ccc(-c2cc3nccc(-c4ccc(OC)c(OC5CCCC5)c4)n3n2)cc1	0.06	
COc1ccc(-c2cc3nccc(-c4ccc(OC(F)F)c(OCC5CC5)c4)n3n2)cc1OC	0.025	
COc1ccc(-c2ccnc3cc(-c4ccccc4Br)nn23)cc1OC1CCCC1	0.14	
COCCOC(=O)c1cccc(-c2cc3nccc(-c4ccc(OC(F)F)c(OCC5CC5)c4)n3n2)c1	0.16	
COc1cc(OC)cc(-c2cc3nccc(-c4ccc(OC(F)F)c(OCC5CC5)c4)n3n2)c1	0.029	
C=CCOc1cccc(-c2cc3nccc(-c4ccc(OC(F)F)c(OCC5CC5)c4)n3n2)c1	0.032	
N#CCCNc1cccc(-c2cc3nccc(-c4ccc(OC(F)F)c(OCC5CC5)c4)n3n2)c1	0.083	

Structure (SMILES)	IC50 [1] [µM]	further results
O=C(c1cccc(-c2cc3nccc(-c4ccc(OC(F)F)c(OCC5CC5)c4)n3n2)c1)N1CCCCC1	0.065	
[O-][n+]1cccc(-c2cc3nccc(-c4ccc(OC(F)F)c(OCC5CC5)c4)n3n2)c1	0.042	inhibition (Mus musculus [9]): Active; IC50 [6]: > 5 µM; IC50 [10]: 0.026 µM; inhibition in vivo at 100 mg/kg (Mus musculus [11]): 50%; IC50 [7]: > 5 µM; EC50 [12]: 1.61 µM; IC50 [8]: > 5 µM
CCN(CC)C(=O)c1cccc(-c2cc3nccc(-c4ccc(OC(F)F)c(OCC5CC5)c4)n3n2)c1	0.067	
COc1ccc(-c2ccnc3cc(-c4cc(Cl)ccc4Cl)nn23)cc1OC1CCCC1	0.03	
FC(F)Oc1ccc(-c2ccnc3cc(-c4cccc(-n5cnnn5)c4)nn23)cc1OCC1CC1	0.044	
CN(C)C(=O)c1cccc(-c2cc3nccc(-c4ccc(OC(F)F)c(OCC5CC5)c4)n3n2)c1	0.023	
COc1ccc(-c2ccnc3cc(-c4ccccc4OC)nn23)cc1OC1CCCC1	0.07	
FC(F)Oc1ccc(-c2ccnc3cc(-c4cccnc4)nn23)cc1OCC1CC1	0.027	IC50 [6]: 3.5 µM; IC50 [10]: 0.009 µM; IC50 [7]: > 5 µM; IC50 [8]: 3 µM
FC(F)Oc1ccc(-c2ccnc3cc(-c4cc(Cl)ccc4Cl)nn23)cc1OCC1CC1	0.2	
CC(C)(C)NC(=O)c1cccc(-c2cc3nccc(-c4ccc(OC(F)F)c(OCC5CC5)c4)n3n2)c1	0.044	
CC(C)OC(=O)c1cccc(-c2cc3nccc(-c4ccc(OC(F)F)c(OCC5CC5)c4)n3n2)c1	0.04	
COc1ccc(-c2ccnc3cc(-c4ccc(Cl)cc4)nn23)cc1OC1CCCC1	0.09	
COc1ccc(-c2ccnc3cc(-c4ccc(Br)cc4)nn23)cc1OC1CCCC1	0.13	
COc1ccc(-c2ccnc3cc(-c4cccc(Br)c4)nn23)cc1OC1CCCC1	0.03	Activity [5]: 11.4%
COc1cccc(-c2cc3nccc(-c4ccc(OC)c(OC5CCCC5)c4)n3n2)c1	0.04	Activity [5]: 20.1%

Second part, led by results:

IC50 [1] [µM]	Structure (SMILES)	further results
0.018	CC(=O)Oc1cccc(-c2cc3nccc(-c4ccc(OC(F)F)c(OCC5CC5)c4)n3n2)c1	
0.03	COc1cccc(-c2cc3nccc(-c4ccc(OC(F)F)c(OCC5CC5)c4)n3n2)c1	Activity [2]: 44.4%
0.009	O=C(O)c1cccc(-c2cc3nccc(-c4ccc(OC(F)F)c(OCC5CC5)c4)n3n2)c1	
0.036	FC(F)Oc1ccc(-c2ccnc3cc(-c4cccc(Cl)c4)nn23)cc1OCC1CC1	
0.037	COC(=O)c1cccc(-c2cc3nccc(-c4ccc(OC(F)F)c(OCC5CC5)c4)n3n2)c1	
0.19	FC(F)Oc1ccc(-c2ccnc3cc(-c4cccc(C(F)(F)F)c4)nn23)cc1OCC1CC1	
0.046	Nc1cccc(-c2cc3nccc(-c4ccc(OC(F)F)c(OCC5CC5)c4)n3n2)c1	
0.006	FC(F)Oc1ccc(-c2ccnc3cc(-c4cccc(I)c4)nn23)cc1OCC1CC1	IC50 [6]: > 5 µM; Activity [2]: 19.8%; IC50 [7]: 2 µM; IC50 [8]: > 5 µM
0.013	FC(F)Oc1ccc(-c2ccnc3cc(-c4cccc(Br)c4)nn23)cc1OCC1CC1	Activity [2]: 57.1%
0.04	CNc1cccc(-c2cc3nccc(-c4ccc(OC(F)F)c(OCC5CC5)c4)n3n2)c1	
0.048	CCOc1cccc(-c2cc3nccc(-c4ccc(OC(F)F)c(OCC5CC5)c4)n3n2)c1	
0.12	CN(C)c1cccc(-c2cc3nccc(-c4ccc(OC(F)F)c(OCC5CC5)c4)n3n2)c1	
0.04	N#CNc1cccc(-c2cc3nccc(-c4ccc(OC(F)F)c(OCC5CC5)c4)n3n2)c1	
0.1	Fc1cccc(-c2cc3nccc(-c4ccc(OC(F)F)c(OCC5CC5)c4)n3n2)c1	
0.021	Oc1cccc(-c2cc3nccc(-c4ccc(OC(F)F)c(OCC5CC5)c4)n3n2)c1	
0.047	CN(CCN)c1cccc(-c2cc3nccc(-c4ccc(OC(F)F)c(OCC5CC5)c4)n3n2)c1	
0.15	NC(=O)Nc1cccc(-c2cc3nccc(-c4ccc(OC(F)F)c(OCC5CC5)c4)n3n2)c1	
0.046	CC(C)Oc1cccc(-c2cc3nccc(-c4ccc(OC(F)F)c(OCC5CC5)c4)n3n2)c1	
0.039	FC(F)Oc1ccc(-c2ccnc3cc(-c4cccc(C(F)F)c4)nn23)cc1OCC1CC1	
0.13	FC(F)Oc1ccc(-c2ccnc3cc(-c4ccccc4)nn23)cc1OCC1CC1	
